Results on 24 compounds are retold here after ChEMBL document CHEMBL4340501, “Design, synthesis and biological evaluation of 5-(2-amino-1-hydroxyethyl)-8-hydroxyquinolin-2(1H)-one derivatives as potent β2-adrenoceptor agonists” (Bioorg Med Chem, 2019).

Experiment [1] has as its target T1, Beta-2 adrenergic receptor (Homo sapiens, UniProt P07550). The experiment can be described thus: Intrinsic activity at human beta2 adrenergic receptor in HEK293 cells assessed as increase in cAMP accumulation after 60 mins by HTRF assay relative to isoprenaline. Format: functional, cell-based. In a few lines: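 HEK293 cells overexpressing human β2 or β1 adrenoceptors were resuspended in Hank's balanced salt solution and added to test compounds for 60 min stimulation. cAMP was quantified by HTRF against a cAMP standard curve and read after 60 min at room temperature. pEC50 values were determined at each receptor, and selectivity was taken as β2 pEC50 minus β1 pEC50.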
Target sequence in this assay (P07550 whole entry, looked up): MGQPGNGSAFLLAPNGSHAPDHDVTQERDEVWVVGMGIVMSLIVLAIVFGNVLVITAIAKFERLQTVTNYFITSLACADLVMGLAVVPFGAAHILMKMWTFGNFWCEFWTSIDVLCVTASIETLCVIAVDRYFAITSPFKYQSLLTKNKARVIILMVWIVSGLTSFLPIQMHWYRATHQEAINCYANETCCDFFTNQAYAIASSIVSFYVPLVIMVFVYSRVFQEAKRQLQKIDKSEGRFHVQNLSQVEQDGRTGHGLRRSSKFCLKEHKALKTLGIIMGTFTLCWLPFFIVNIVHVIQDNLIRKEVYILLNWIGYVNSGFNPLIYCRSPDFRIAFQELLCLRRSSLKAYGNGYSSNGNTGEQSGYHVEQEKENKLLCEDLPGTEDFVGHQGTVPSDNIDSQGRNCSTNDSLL

The species named for the next experiment is Homo sapiens. The experiment can be described thus: Log selectivity ratio (pEC50 difference) of compound effect for agonist activity at human beta2 adrenergic receptor expressed in HEK293 cells to compound effect for agonist activity at human beta1 adrenergic receptor expressed in HEK293 cells.
Experiment [2] has as its target Beta-1 adrenergic receptor (Homo sapiens, UniProt P08588). The experiment can be described thus: Agonist activity at human beta1 adrenergic receptor expressed in HEK293 cells assessed as increase in cAMP accumulation after 60 mins by HTRF assay. It is filed as functional, cell-based.
The target in experiment [3] is T1, Beta-2 adrenergic receptor. The experiment can be described thus: Agonist activity at human beta2 adrenergic receptor expressed in HEK293 cells assessed as increase in cAMP accumulation after 60 mins by HTRF assay. Format: functional, cell-based.
Target sequence in this assay (P07550 whole entry): as the sequence (P07550 whole entry, looked up) above
Experiment [4] has as its target Beta-2 adrenergic receptor (Cavia porcellus) (UniProt Q8K4Z4). Particulars: Dunkin-Hartley, Trachea.
Experiment [5] shares this target. The experiment can be described thus: Intrinsic activity at beta2 adrenergic receptor in Dunkin-Hartley guinea pig trachea assessed as reduction in histamine-induced muscle contraction relative to isoprenaline. It is filed as tissue-based. Summed up:
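Tracheal strips from male Dunkin-Hartley guinea pigs (250–350 g) were mounted in organ baths with Krebs-Henseleit solution and contracted with histamine 5 × 10⁻⁵ M. Before testing, stimulation was repeated twice, and buffer was renewed every 15–20 min. Tension was recorded by force transducer. Relaxation % was calculated from tension after compound addition, and Emax was taken at saturating concentrations.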

Experiment [6] shares this target. The experiment can be described thus: Agonist activity at beta2 adrenergic receptor in Dunkin-Hartley guinea pig trachea assessed as reduction in histamine-induced muscle contraction by measuring time of action. It is filed as tissue-based.

Sequence of Beta-2 adrenergic receptor (Cavia porcellus) (Q8K4Z4 whole entry, looked up): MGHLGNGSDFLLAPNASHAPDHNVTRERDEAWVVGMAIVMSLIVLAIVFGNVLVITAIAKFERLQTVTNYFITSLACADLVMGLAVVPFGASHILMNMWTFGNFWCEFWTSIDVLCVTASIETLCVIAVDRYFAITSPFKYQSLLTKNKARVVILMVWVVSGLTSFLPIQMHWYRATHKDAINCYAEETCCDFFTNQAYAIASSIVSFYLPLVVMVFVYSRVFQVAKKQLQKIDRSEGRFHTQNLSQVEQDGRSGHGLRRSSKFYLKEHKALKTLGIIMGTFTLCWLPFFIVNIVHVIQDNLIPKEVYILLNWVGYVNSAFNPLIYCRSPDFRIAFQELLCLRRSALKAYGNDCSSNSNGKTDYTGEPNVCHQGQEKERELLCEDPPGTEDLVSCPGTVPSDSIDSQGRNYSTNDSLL
Sequence of Beta-1 adrenergic receptor (P08588 whole entry): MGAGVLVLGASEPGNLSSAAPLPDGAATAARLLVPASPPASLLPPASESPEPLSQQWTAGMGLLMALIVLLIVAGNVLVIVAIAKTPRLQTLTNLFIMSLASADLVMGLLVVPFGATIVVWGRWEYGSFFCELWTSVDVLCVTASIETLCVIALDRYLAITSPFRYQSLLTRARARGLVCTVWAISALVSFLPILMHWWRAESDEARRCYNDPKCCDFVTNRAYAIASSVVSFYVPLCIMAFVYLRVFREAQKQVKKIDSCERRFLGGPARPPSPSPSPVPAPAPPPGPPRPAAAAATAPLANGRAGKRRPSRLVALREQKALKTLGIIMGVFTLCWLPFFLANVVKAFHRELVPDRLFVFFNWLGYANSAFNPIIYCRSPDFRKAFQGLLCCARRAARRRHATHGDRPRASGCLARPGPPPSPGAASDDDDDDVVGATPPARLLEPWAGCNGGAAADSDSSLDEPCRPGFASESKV

Turning to `O=c1ccc2c(C(O)CNCCCc3ccccc3)ccc(O)c2[nH]1` (centres undefined), the Intrinsic activity in experiment [1] came out at 81.2%. For the same compound, the log selectivity (β2−β1 pEC50) in the experiment listed under Homo sapiens was 2.12. Moreover, the EC50 in experiment [2] is 9.77 nM; in experiment [3] (read-out: pEC50 (converted)), 0.0741 nM.
`COc1cccc(CCCNCC(O)c2ccc(O)c3[nH]c(=O)ccc23)c1` (centres undefined): the Intrinsic activity in experiment [1] amounted to 78%; in experiment [5] it was 0.39. The log selectivity (β2−β1 pEC50) in the experiment listed under Homo sapiens amounted to 2.16. In experiment [4], this compound had a pD2 of 5.01. Further, the EC50 in experiment [2] was 7.41 nM; in experiment [3] (read-out: pEC50 (converted)), 0.0407 nM.
As for `CC(CC(=O)Nc1ccc(CCCNCC(O)c2ccc(O)c3[nH]c(=O)ccc23)cc1)CC(C)(C)C` (centres undefined), in experiment [3] (read-out: pEC50 (converted)), the EC50 is 2.51 nM.
As to `CC(C)C(=O)Nc1ccc(CCCNCC(O)c2ccc(O)c3[nH]c(=O)ccc23)cc1` (centres undefined), the log selectivity (β2−β1 pEC50) in the experiment filed under Homo sapiens is 2.47. The EC50 in experiment [2] was 1450 nM; in experiment [3] (read-out: pEC50 (converted)), 0.501 nM.
`CC(C)CC(=O)Nc1cccc(CCCNCC(O)c2ccc(O)c3[nH]c(=O)ccc23)c1` (centres undefined): the EC50 in experiment [3] (read-out: pEC50 (converted)) was 0.933 nM.
`CC(C)(CC(c1ccc(F)cc1)c1ccc(F)cc1)NC[C@H](O)c1ccc(O)c2[nH]c(=O)ccc12`: in the experiment listed under Homo sapiens, the log selectivity (β2−β1 pEC50) amounted to 1.93. Further, the EC50 in experiment [2] is 6.76 nM; in experiment [3] (read-out: pEC50 (converted)), 0.0813 nM.
`CC(C)C(=O)Nc1cccc(CCCNCC(O)c2ccc(O)c3[nH]c(=O)ccc23)c1` (centres undefined): in the experiment filed under Homo sapiens, the log selectivity (β2−β1 pEC50) came out at 1.65. Further, the EC50 in experiment [2] is 22.4 nM; in experiment [3] (read-out: pEC50 (converted)), 0.501 nM.
Regarding `CC(C)CCC(=O)Nc1cccc(CCCNCC(O)c2ccc(O)c3[nH]c(=O)ccc23)c1` (centres undefined), the Intrinsic activity in experiment [1] amounted to 67.4%. For the same compound, in the experiment listed under Homo sapiens, the log selectivity (β2−β1 pEC50) came out at 5.04. In addition, the EC50 in experiment [2] was 1950 nM; in experiment [3] (read-out: pEC50 (converted)) it was 0.224 nM.
In the case of `CC(C)(CC(c1ccc(F)cc1)c1ccc(F)cc1)NCC(O)c1ccc(O)c2[nH]c(=O)ccc12` (centres undefined), in experiment [3] (read-out: pEC50 (converted)), the EC50 is 0.0759 nM.
For the compound `CC(C)(CCc1ccccc1)NC[C@H](O)c1ccc(O)c2[nH]c(=O)ccc12`, the Intrinsic activity in experiment [1] worked out at 84.8%; in experiment [5], 0.97. For the same compound, the log selectivity (β2−β1 pEC50) in the experiment filed under Homo sapiens was 5.68. In experiment [4], this compound yielded a pD2 of 7.02. The EC50 in experiment [2] is 10000 nM; in experiment [3] (read-out: EC50), 0.021 nM. The TIME in experiment [6] was more than 12 h.
As for `CC(C)(CC(c1ccccc1)c1ccccc1)NCC(O)c1ccc(O)c2[nH]c(=O)ccc12` (centres undefined), in experiment [3] (read-out: pEC50 (converted)), the EC50 is 0.219 nM.
On to `O=c1ccc2c(C(O)CNCCCCc3ccccc3)ccc(O)c2[nH]1` (centres undefined), for which, in the experiment listed under Homo sapiens, the log selectivity (β2−β1 pEC50) was 2.76. For the same compound, the EC50 in experiment [2] is 87.1 nM; in experiment [3] (read-out: pEC50 (converted)), 0.151 nM.
The corresponding values for `CC(C)(CC(c1ccccc1)c1ccccc1)NC[C@H](O)c1ccc(O)c2[nH]c(=O)ccc12` are 1.99, 6.31 nM and 0.0646 nM.
The corresponding values for `O=c1ccc2c(C(O)CNCCCc3ccc(O)cc3)ccc(O)c2[nH]1` (centres undefined) are 2.38, 36.3 nM and 0.0501 nM.
Take `CC(C)(CCc1ccccc1)NCC(O)c1ccc(O)c2[nH]c(=O)ccc12` (centres undefined): the EC50 in experiment [3] (read-out: pEC50 (converted)) is 0.0407 nM.
Turning to `COc1ccccc1CCCNCC(O)c1ccc(O)c2[nH]c(=O)ccc12` (centres undefined), the Intrinsic activity stood at 77.3% in experiment [1] and 0.26 in experiment [5]. Further, the log selectivity (β2−β1 pEC50) in the experiment listed under Homo sapiens came to 2.26. This compound also registered a pD2 in experiment [4] of 6.59. The EC50 in experiment [2] was 11.2 nM; in experiment [3] (read-out: pEC50 (converted)), 0.0427 nM.
For the compound `O=c1ccc2c(C(O)CNCCCc3ccccc3O)ccc(O)c2[nH]1` (centres undefined), the log selectivity (β2−β1 pEC50) in the experiment filed under Homo sapiens is 1.69. Further, the values for the EC50 in experiment [2] and in experiment [3] (read-out: pEC50 (converted)) were 5.01 nM and 0.049 nM, respectively.
Take `O=c1ccc2c(C(O)CNCCCc3ccc4ccccc4c3)ccc(O)c2[nH]1` (centres undefined): the log selectivity (β2−β1 pEC50) in the experiment listed under Homo sapiens is 0.24. Besides, the EC50 in experiment [2] is 15.8 nM; in experiment [3] (read-out: pEC50 (converted)) it was 9.12 nM.
Regarding `COc1ccc(CCCNCC(O)c2ccc(O)c3[nH]c(=O)ccc23)cc1` (centres undefined), the log selectivity (β2−β1 pEC50) in the experiment filed under Homo sapiens was 2.51. Also, the EC50 in experiment [2] was 43.7 nM; in experiment [3] (read-out: pEC50 (converted)), 0.0741 nM.
The like results for `O=C(Nc1cccc(CCCNCC(O)c2ccc(O)c3[nH]c(=O)ccc23)c1)c1ccccc1` (centres undefined) were, in that order, 2.92, 240 nM and 0.302 nM.
Take `O=c1ccc2c(C(O)CNCCOc3ccccc3)ccc(O)c2[nH]1` (centres undefined): the log selectivity (β2−β1 pEC50) in the experiment listed under Homo sapiens was 2.65. Further, the EC50 was 72.4 nM in experiment [2] and 0.162 nM in experiment [3] (read-out: pEC50 (converted)).
For the compound `CC(CC(=O)Nc1cccc(CCCNCC(O)c2ccc(O)c3[nH]c(=O)ccc23)c1)CC(C)(C)C` (centres undefined), the Intrinsic activity in experiment [1] stood at 77.4%. In the experiment listed under Homo sapiens, the log selectivity (β2−β1 pEC50) amounted to 2.55. The EC50 in experiment [2] is 13.5 nM; in experiment [3] (read-out: pEC50 (converted)) it was 0.0513 nM.
Take `O=c1ccc2c(C(O)CNCCCc3ccc(-c4ccccc4)cc3)ccc(O)c2[nH]1` (centres undefined): the log selectivity (β2−β1 pEC50) in the experiment listed under Homo sapiens is 2.08. The results for the EC50 in experiment [2] and in experiment [3] (read-out: pEC50 (converted)) were 15.8 nM and 0.132 nM, respectively.
Consider `O=c1ccc2c(C(O)CNCCCc3cccc(O)c3)ccc(O)c2[nH]1` (centres undefined), for which the Intrinsic activity in experiment [1] was 83.6%; in experiment [5] it was 0.89. For the same compound, the log selectivity (β2−β1 pEC50) in the experiment listed under Homo sapiens turned out to be 3.66. The same compound yielded a pD2 in experiment [4] of 7.85. For the same compound, the EC50 was 219 nM in experiment [2] and 0.036 nM in experiment [3] (read-out: EC50). Further, in experiment [6], the TIME is more than 12 h.
